This passage reports Drug metabolism and Retention_time results from ChEMBL document CHEMBL3525925, “In vitro studies on the oxidative metabolism of 20(s)-ginsenoside Rh2 in human, monkey, dog, rat, and mouse liver microsomes, and human liver s9” (Drug Metab Dispos, 2012).

Series [1] relates to Liver cytosol. Nature of the series: Drug metabolism in human liver cytosol assessed as 26-carboxy,20(S)-Ginsenoside Rh2 formation at 10 uM by LC/MS analysis in presence of 100 uM raloxifene aldehyde oxidase inhibitor. Format: ADME. The following applies: in the assay text read “100 nM raloxifene” for “100 uM raloxifene”. The essentials: (§1)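 Pooled human liver cytosol (1 mg/ml) with 2 mM NAD+ and inhibitor in 100 mM potassium phosphate pH 7.4; inhibitors given from DMSO, 0.1% v/v final. After 15 min preincubation at 37°C, started with 10 μM M1-1 or 26-aldehyde-Rh2. Run 60 min, stopped with ice-cold acetonitrile. Duplicates, uninhibited controls; M2-3 acid measured by LC/MSn.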

Series [2] deals with Liver cytosol. As to the kind of experiment: Drug metabolism in human liver cytosol assessed as 26-carboxy,20(S)-Ginsenoside Rh2 formation at 10 uM by LC/MS analysis in presence of 50 uM disulfiram aldehyde dehydrogenase inhibitor. The format is ADME. In a few lines:
as §1

For series [3], the system named is Liver cytosol. Nature of the series: Drug metabolism in human liver cytosol assessed as 26-carboxy,20(S)-Ginsenoside Rh2 formation at 10 uM by LC/MS analysis in presence of 50 uM 4-methylpyrazole alcohol dehydrogenase inhibitor. The format is ADME. In a few lines:
as §1

For series [4], the system named is Liver microsome. Nature of the series: Drug level in beagle dog liver microsomes treated with 10 uM 20(S)-ginsenoside Rh2 for 60 mins by MS2 spectra. The settings on record: 1 h. The format is ADME, Canis lupus familiaris. The essentials: (§2)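 Rh2 at 10 μM final (from methanol stock; 0.1% v/v methanol final) in 100 mM potassium phosphate pH 7.4 with 2 mM NADPH, open-to-air tubes at 37°C. 3 min preincubation, then started with liver microsomes or S9 at 1 mg/ml protein. Incubated 60 min, stopped with equal volume ice-cold acetonitrile. Controls lacked NADPH; duplicates. Metabolites detected by LC/ion-trap MSn.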
Background: Microsomes from liver hold many membrane-bound enzymes, among them those of drug oxidation.

The nature of series [5]: Retention time in cynomolgus monkey liver microsomes treated with 10 uM 20(S)-ginsenoside Rh2 by MS2 spectra. The format is ADME, Macaca fascicularis. In a few lines:
(§3)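 Samples: incubation mixed with equal volume methanol, centrifuged at 14,000g for 5 min, dried under nitrogen at 40°C, reconstituted. Separated on Eclipse XDB-C18 (4.6 × 150 mm, 5 μm) at 0.5 ml/min. Gradient: 0.1% formic acid in methanol against 0.1% formic acid in 5 mM ammonium acetate, 70% to 100% organic over 17 min. Ion-trap MSn detection.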

In series [6] the test system is Liver. Nature of the series: Drug level in CD-1 mouse liver microsomes treated with 10 uM 20(S)-ginsenoside Rh2 for 60 mins by MS2 spectra. The format is ADME. The settings on record: 1 h. In a few lines: as §2
Series [7] has as its system Liver microsome. As to the kind of experiment: Drug level in human liver microsomes treated with 10 uM 20(S)-ginsenoside Rh2 for 60 mins by MS2 spectra. The format is ADME. The settings on record: 1 h. In a few lines:
as §2

The test system of series [8] is Liver microsome. As to the kind of experiment: Drug level in Sprague-Dawley rat liver microsomes treated with 10 uM 20(S)-ginsenoside Rh2 for 60 mins by MS2 spectra. Format: ADME. The following applies: 1 h. In a few lines:
as §2

The target of the next series is Cytochrome P450 3A5 (Homo sapiens, UniProt P20815). As to the kind of experiment: Drug level in human recombinant CYP3A5 treated with 10 uM 20(S)-ginsenoside Rh2 for 60 mins by MS2 spectra. Format: ADME. The following applies: recombinant enzyme, 1 h. In a few lines:
(§4)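 Recombinant human P450 (50 nM) with 10 μM Rh2 under the microsomal conditions: 100 mM potassium phosphate pH 7.4, 2 mM NADPH, 37°C for 60 min. Stopped with equal volume ice-cold acetonitrile. Run in duplicate; products analysed by LC/ion-trap MSn.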

Series [9] in a line: Drug level in cynomolgus monkey liver microsomes treated with 10 uM 20(S)-ginsenoside Rh2 for 60 mins by MS2 spectra. The format is ADME, Macaca fascicularis. The following applies: 1 h. The essentials:
as §2

Series [10] deals with Liver. As to the kind of experiment: Drug level in human liver S9 fraction treated with 10 uM 20(S)-ginsenoside Rh2 for 60 mins by MS2 spectra. Format: ADME, subcellular. The settings on record: s9, 1 h. The essentials:
as §2

In a further series the target is Cytochrome P450 3A4 (Homo sapiens, UniProt P08684). Nature of the series: Drug level in human recombinant CYP3A4 treated with 10 uM 20(S)-ginsenoside Rh2 for 60 mins by MS2 spectra. Format: ADME. The following applies: recombinant enzyme, 1 h. The essentials:
as §4

For series [11], the system named is Liver microsome. As to the kind of experiment: Retention time in human liver microsomes treated with 10 uM 20(S)-ginsenoside Rh2 by MS2 spectra. Format: ADME. The essentials: as §3
Series [12] deals with Liver. As to the kind of experiment: Retention time in human liver S9 fraction treated with 10 uM 20(S)-ginsenoside Rh2 by MS2 spectra. The format is ADME, subcellular. The essentials: as §3

Chain of Cytochrome P450 3A4 (P08684 whole entry): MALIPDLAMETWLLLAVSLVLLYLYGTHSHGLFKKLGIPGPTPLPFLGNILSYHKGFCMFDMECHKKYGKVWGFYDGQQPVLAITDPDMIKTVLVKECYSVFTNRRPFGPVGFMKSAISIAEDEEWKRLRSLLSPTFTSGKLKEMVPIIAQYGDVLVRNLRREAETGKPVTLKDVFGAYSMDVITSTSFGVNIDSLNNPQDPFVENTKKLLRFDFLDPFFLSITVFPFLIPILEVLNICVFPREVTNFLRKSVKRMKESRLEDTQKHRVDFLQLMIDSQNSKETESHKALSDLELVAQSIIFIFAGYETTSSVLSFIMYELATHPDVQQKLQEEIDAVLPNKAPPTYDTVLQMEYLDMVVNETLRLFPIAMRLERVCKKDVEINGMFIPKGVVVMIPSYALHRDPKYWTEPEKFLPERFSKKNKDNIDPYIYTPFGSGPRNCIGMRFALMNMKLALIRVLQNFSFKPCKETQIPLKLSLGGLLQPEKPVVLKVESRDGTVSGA
Chain of Cytochrome P450 3A5 (P20815 whole entry): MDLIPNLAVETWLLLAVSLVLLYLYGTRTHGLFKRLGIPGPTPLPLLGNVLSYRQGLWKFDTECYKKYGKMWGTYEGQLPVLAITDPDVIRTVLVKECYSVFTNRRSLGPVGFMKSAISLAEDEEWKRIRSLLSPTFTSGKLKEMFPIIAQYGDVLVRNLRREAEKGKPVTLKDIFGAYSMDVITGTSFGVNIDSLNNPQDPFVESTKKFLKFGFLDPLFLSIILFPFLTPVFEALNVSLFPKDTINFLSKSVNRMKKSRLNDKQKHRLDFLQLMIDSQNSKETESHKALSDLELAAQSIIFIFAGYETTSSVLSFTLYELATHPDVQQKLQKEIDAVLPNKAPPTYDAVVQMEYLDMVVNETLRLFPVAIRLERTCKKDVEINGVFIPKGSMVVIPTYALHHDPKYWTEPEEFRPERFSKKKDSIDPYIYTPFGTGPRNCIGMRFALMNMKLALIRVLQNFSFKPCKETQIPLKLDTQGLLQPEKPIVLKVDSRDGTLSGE

Regarding `C/C(C=O)=C\CC[C@](C)(O)[C@H]1CC[C@]2(C)[C@@H]1[C@H](O)C[C@@H]1[C@@]3(C)CC[C@H](O[C@@H]4O[C@H](CO)[C@@H](O)[C@H](O)[C@H]4O)C(C)(C)[C@@H]3CC[C@]12C`, the Drug metabolism result in the series with Liver cytosol [1], in the series with Liver cytosol [2] and in the series with Liver cytosol [3] was “metabolite_not_detected” each time.
For `CC(C)(O)C(CC[C@](C)(O)[C@H]1CC[C@]2(C)[C@@H]1[C@H](O)C[C@@H]1[C@@]3(C)CC[C@H](O[C@@H]4O[C@H](CO)[C@@H](O)[C@H](O)[C@H]4O)C(C)(C)[C@@H]3CC[C@]12C)SC[C@H](NC(=O)CC[C@H](N)C(=O)O)C(=O)NCC(=O)O` (stereo not given in full), the Drug metabolism entry in the series on Liver microsome [4] is recorded as “metabolite_not_detected”; in the series on Liver [6] it was “metabolite_not_detected”; in the series with Liver microsome [7], “metabolite_not_detected”; with Liver microsome [8] it was “metabolite_not_detected”; on Cytochrome P450 3A5 it was “metabolite_not_detected”; in series [9], “metabolite_detected”. Also, the Drug metabolism entry in the series with Liver [10] and at Cytochrome P450 3A4 was “metabolite_not_detected” throughout. Moreover, the Retention_time in series [5] came out at 10.6 min.
Turning to `C/C(=C\CC[C@](C)(O)[C@H]1CC[C@]2(C)[C@@H]1[C@H](O)C[C@@H]1[C@@]3(C)CC[C@H](O[C@@H]4O[C@H](CO)[C@@H](O)[C@H](O)[C@H]4O)C(C)(C)[C@@H]3CC[C@]12C)CO`, the Drug metabolism result in the series on Liver microsome [4] was “metabolite_detected”; with Liver cytosol [1], “metabolite_not_detected”; in the series with Liver cytosol [2], “metabolite_not_detected”; in the series on Liver [6], “metabolite_detected”; with Liver cytosol [3], “metabolite_not_detected”; in the series on Liver microsome [7] it was “metabolite_detected”. The Drug metabolism result (in the series on Liver microsome [8]; at Cytochrome P450 3A5; in series [9]; in the series on Liver [10]; on Cytochrome P450 3A4) was “metabolite_detected” in each case. For the same compound, the Retention_time in the series on Liver microsome [11] and in the series on Liver [12] was 16.7 min in each case.
